Source: ChEMBL document CHEMBL1153732, “Lamiridosins, hepatitis C virus entry inhibitors from Lamium album” (J Nat Prod, 2009)
pIC50: −log10 of the molar value. Converted amounts (≈) assume the structure as drawn. The source made the active and inactive calls. The rule behind the calls is not given here.

Legend:
[1] = tested on: Hepatitis C virus; experiment: Antiviral activity against HCV expressing E1E2 glycoprotein with Vpr-deficient HIV vector assessed as inhibition of viral entry in human Huh7 cells at 20 ug/ml measured after 72 hrs by luciferase reporter gene assay; format: functional, organism-based; details: Hepacivirus hominis, Huh-7
In short: (§1)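 HCVpp (E1E2 with HIV luciferase vector, made in 293T) was mixed at room temperature with 20 µg/mL compound and added to Huh7 cells for 6 h, then replaced by growth medium. Cells were lysed at 72 h postinfection and luciferase read as % inhibition. Samples in duplicate, experiments repeated at least three times.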

[2] = tested on: Hepatitis C virus; experiment: Antiviral activity against HCV expressing E1E2 glycoprotein with Vpr-deficient HIV vector assessed as inhibition of viral entry in human Huh7 cells at 20 ug/ml after 72 hrs by luciferase reporter gene assay in presence of beta-glucosidase enzyme for 0.5 hrs; format: functional, Hepacivirus hominis; details: Huh-7
In short: (§2)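 Iridoid glucosides were hydrolysed with β-glucosidase for 0.5 h or 4 h before testing at 20 µg/mL. Hydrolysates were mixed at rt with HCVpp and incubated with Huh7 cells for 6 h, then the medium was changed. Luciferase was read at 72 h postinfection as % inhibition. Duplicates, ≥3 experiments.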

[3] = tested on: Hepatitis C virus; experiment: Antiviral activity against HCV expressing E1E2 glycoprotein with Vpr-deficient HIV vector assessed as inhibition of viral entry in human Huh7 cells at 20 ug/ml after 72 hrs by luciferase reporter gene assay in presence of beta-glucosidase enzyme for 4 hrs; format: functional, Hepacivirus hominis; details: Huh-7; in short: as §2
[4] = tested on: Hepatitis C virus; experiment: Antiviral activity against HCV expressing E1E2 glycoprotein with Vpr-deficient HIV vector assessed as inhibition of pseudoparticle entry in human Huh7 cells at 100 ug/ml preincubated for 20 mins measured after 72 hrs by luciferase reporter gene assay; format: functional; details: Huh-7
In short: (§3)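 HCV E1E2 or VSVG pseudoviruses were made by cotransfecting 293T cells with the envelope plasmid and pNL4-3-Luc-R-E-, then harvested at 48 h and filtered. Each pseudovirus was preincubated 20 min at rt with 100 µg/mL sample or DMSO, then put on Huh7 cells for 6 h before the medium was replaced. Luciferase was read at 72 h as % of no-drug control. Duplicates, ≥3 experiments.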

[5] = tested on: Hepatitis C virus; experiment: Antiviral activity against HCV infected in human Huh7 cells assessed as inhibition of viral replication after 48 hrs by NS5A staining; details: Huh-7, 48 h
[6] = Cytotoxicity against human HepG2(2.2.15) cells at 50 ug/ml; format: cell-based
[7] = tested on: Vesicular stomatitis virus; experiment: Antiviral activity against VSV with Vpr-deficient HIV vector assessed as inhibition of VSVG pseudo-particle entry in human Huh7 cells at 100 ug/ml preincubated for 20 mins measured after 72 hrs by luciferase reporter gene assay; format: functional, organism-based; details: Huh-7; in short: as §3
[8] = biological target: T1, CD81 antigen (Homo sapiens) (UniProt P60033); experiment: Inhibition of human recombinant GST-tagged CD81 protein assessed as HCV E1E2 binding after 1 hr by Western blot analysis
T1 sequence (whole entry): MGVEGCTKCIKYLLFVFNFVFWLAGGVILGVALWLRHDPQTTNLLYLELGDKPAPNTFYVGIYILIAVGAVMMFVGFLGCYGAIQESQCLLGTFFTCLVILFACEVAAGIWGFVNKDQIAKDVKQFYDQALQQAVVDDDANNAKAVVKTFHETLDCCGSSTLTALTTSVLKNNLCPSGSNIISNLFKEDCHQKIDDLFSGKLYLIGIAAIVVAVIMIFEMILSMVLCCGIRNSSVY
In short: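 Lysates of 293T cells expressing HCV E1E2 were taken 48 h post-transfection in 0.5% Triton X-100 buffer with protease inhibitor and clarified. They were rocked with 50 µg/mL compound or DMSO and 5 µg CD81-GST (large extracellular loop of human CD81) at 4 °C for 16 h. Glutathione beads were added for 1 h at 4 °C, then washed. Western blot for E2 and GST; GST alone served as control.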

[9] = tested on: Hepatitis C virus; experiment: Antiviral activity against HCV expressing E1E2 glycoprotein with Vpr-deficient HIV vector assessed as inhibition of pseudoparticle entry in human Huh7 cells preincubated for 20 mins measured after 72 hrs by luciferase reporter gene assay; format: functional, organism-based, Hepacivirus hominis; details: Huh-7
In short: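 HCV E1E2/HIV-luciferase pseudovirus was preincubated 20 min at rt with a range of concentrations in µg/mL and incubated with Huh7 cells (8 × 10^4 per well, seeded the day before) for 6 h, then the medium was replaced. Luciferase was measured at 72 h and expressed as % of no-drug control. IC50 came from the concentration-response. Duplicates, ≥3 repeats.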

[10] = tested on: Hepatitis C virus; experiment: Antiviral activity against HCV expressing E1E2 glycoprotein with Vpr-deficient HIV vector assessed as inhibition of viral entry in human Huh7 cells at 20 ug/ml after 72 hrs by luciferase reporter gene assay; format: functional, Hepacivirus hominis; details: Huh-7, 72 h; in short: as §1

| Compound | Activity [1] | inhibition at 20 µg/mL [2] [%] | inhibition at 20 µg/mL [3] [%] | IC50 [5] [µg/mL] | Activity [8] | further results |
| --- | --- | --- | --- | --- | --- | --- |
| C[C@H]1[C@H]2[C@H](O[C@@H]3O[C@H](CO)[C@@H](O)[C@H](O)[C@H]3O)OC=C(C(=O)O)[C@H]2C[C@@H]1O | inactive | -21.6 | 5.3 | – | – | – |
| COC(=O)C1=CO[C@@H](O[C@@H]2O[C@H](CO)[C@@H](O)[C@H](O)[C@H]2O)[C@@H]2[C@H](C)[C@@H](O)C[C@H]12 | inactive | -12.7 | 0.4 | – | – | – |
| COC(=O)C1=CO[C@@H](O[C@@H]2O[C@H](CO)[C@@H](O)[C@H](O)[C@H]2O)[C@H]2[C@@H]1[C@H](O)[C@H](O)[C@]2(C)O | inactive | – | – | – | – | Activity ([4]; Hepacivirus hominis): inactive |
| OCC1=C[C@@H](O)[C@@H]2C=CO[C@@H](O[C@@H]3O[C@H](CO)[C@@H](O)[C@H](O)[C@H]3O)[C@H]12 | inactive | – | – | – | – | – |
| COC(=O)C1=COC(O)[C@H]2[C@@H]1[C@H](O)[C@H](O)C2(C)O (mixture of isomers) | inactive | – | – | 15 | inactive | Activity [6]: Non-toxic; Activity [7]: inactive; inhibition at 100 µg/mL [4]: 50%; pIC50 [9]: 5.64 |
| O=C(OCC1=C[C@@H](O)[C@@H]2C=CO[C@@H](O[C@@H]3O[C@H](CO)[C@@H](O)[C@H](O)[C@H]3O)[C@H]12)c1ccc(O)cc1 [AGNUSIDE] | inactive | 12.9 | 20.3 | – | – | – |
| O=C(/C=C/c1ccc(O)cc1)OCC1=C[C@@H](O)[C@@H]2C=CO[C@@H](O[C@@H]3O[C@H](CO)[C@@H](O)[C@H](O)[C@H]3O)[C@H]12 [EUROSTOSIDE] | inactive | 46.6 | 56.6 | 20 (≈ 40.6 µM) | inactive | – |
| COC(=O)C1=CO[C@@H](O[C@@H]2O[C@H](CO)[C@@H](O)[C@H](O)[C@H]2O)[C@H]2[C@@H]1C=C[C@@]2(O)CO [GARDENOSIDE] | inactive | -3.4 | 21.1 | – | – | – |
| COC(=O)C1=CO[C@@H](O)[C@@H]2C(CO)=CC[C@H]12 [GENIPIN] | – | – | – | 20 (≈ 88.4 µM) | inactive | inhibition at 20 µg/mL [10]: 73.2% |
| COC(=O)C1=CO[C@@H](O[C@@H]2O[C@H](CO)[C@@H](O)[C@H](O)[C@H]2O)[C@@H]2C(CO)=CC[C@H]12 [GENIPOSIDE] | inactive | 9.8 | 17.1 | – | – | inhibition at 20 µg/mL [10]: 1.1% |
| C[C@]1(OC(=O)/C=C/c2ccccc2)C[C@@H](O)[C@]2(O)C=CO[C@@H](O[C@@H]3O[C@H](CO)[C@@H](O)[C@H](O)[C@H]3O)[C@@H]21 [HARPAGOSIDE] | inactive | -41.7 | 17.1 | – | – | inhibition at 20 µg/mL [10]: 2.1% |
| C[C@@H]1[C@H]2[C@H](O[C@@H]3O[C@H](CO)[C@@H](O)[C@H](O)[C@H]3O)OC=C(C(=O)O)[C@H]2C[C@@H]1O [LOGANIC ACID] | inactive | 39.4 | 52.5 | 11 (≈ 29.2 µM) | inactive | – |
| COC(=O)C1=CO[C@@H](O[C@@H]2O[C@H](CO)[C@@H](O)[C@H](O)[C@H]2O)[C@@H]2[C@@H](C)[C@@H](O)C[C@H]12 [LOGANIN] | inactive | 24.8 | 41.4 | 16 (≈ 41 µM) | inactive | – |
| COc1cc(C(=O)O[C@H]2[C@@H]3C=CO[C@@H](O[C@@H]4O[C@H](CO)[C@@H](O)[C@H](O)[C@H]4O)[C@@H]3[C@@]3(CO)O[C@@H]23)ccc1O [PICROSIDE II] | inactive | 31.6 | 59.4 | – | – | – |
| COC(=O)C1=CO[C@@H](O[C@@H]2O[C@H](CO)[C@@H](O)[C@H](O)[C@H]2O)[C@H]2[C@@H]1[C@H](O)C[C@]2(C)O [SHANZHISIDE METHYL ESTER] | inactive | 49 | 61.2 | 18 (≈ 44.3 µM) | inactive | inhibition at 20 µg/mL [10]: -13.1% |
| COC(=O)C1=CO[C@@H](O[C@@H]2O[C@H](CO)[C@@H](O)[C@H](O)[C@H]2O)[C@H]2[C@@H]1C(=O)C[C@@H]2C [VERBENALIN] | inactive | 21.9 | 43.4 | – | – | – |
